One block for each compound: values may come before it. The source made the active and inactive calls. No cut-off for these calls is given here.
Experiments:
[1] = molecular target: T1, Tyrosine-protein phosphatase non-receptor type 1 (Rattus norvegicus) (UniProt P20417); assay: Inhibition of PTPase (PTP1B) activity in rat hepatic membrane at 50 uM concentration, using pNPP as the substrate; format: cell membranes; conditions: Liver
T1 sequence (whole entry): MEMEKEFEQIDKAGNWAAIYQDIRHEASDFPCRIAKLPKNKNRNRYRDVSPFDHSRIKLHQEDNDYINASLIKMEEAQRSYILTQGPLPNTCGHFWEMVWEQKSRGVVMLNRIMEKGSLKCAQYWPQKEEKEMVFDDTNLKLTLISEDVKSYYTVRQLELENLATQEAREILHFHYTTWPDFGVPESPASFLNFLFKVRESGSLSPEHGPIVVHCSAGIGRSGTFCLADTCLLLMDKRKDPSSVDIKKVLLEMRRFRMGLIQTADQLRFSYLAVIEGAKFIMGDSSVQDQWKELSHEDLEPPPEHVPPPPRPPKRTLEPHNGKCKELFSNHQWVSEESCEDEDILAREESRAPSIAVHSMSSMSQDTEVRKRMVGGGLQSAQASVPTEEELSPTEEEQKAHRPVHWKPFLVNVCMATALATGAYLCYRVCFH
How it was run: (§1)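 Liver membranes from male Sprague-Dawley rats (100-150 g), about 30 µg protein per well. Preincubated 10 min at 37 °C with compound in 1.25% DMSO in 50 mM HEPES pH 7.4. Then 6.33 mM pNPP for 30 min at 37 °C, stopped with NaOH. p-Nitrophenol read at 410 nm. Run in triplicate. Reported as percent of untreated control.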

Mus musculus [2] = assay: Evaluated in vivo for their ability to decrease plasma glucose levels in diabetic C57BL/KsJ db/db mouse at a dose 100 mg/kg/day; NS=not significant; format: functional, organism-based
How it was run: (§2)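 Diabetic db/db or ob/ob mice dosed orally once daily for 4 days. Plasma glucose and insulin reported as percent change from a vehicle-treated group. 4-6 mice per group. Significance set at p < 0.05 or p < 0.01 versus vehicle; NS means generally less than -15% change.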

Mus musculus [3] = assay: Evaluated in vivo for their ability to decrease plasma glucose levels in diabetic C57BL/KsJ db/db mouse at a dose 100 mg/kg/day.([…]); format: functional; how it was run: as §2
[4] = molecular target: T1, Tyrosine-protein phosphatase non-receptor type 1 (Rattus norvegicus); assay: Inhibition of PTPase activity in rat hepatic membrane at a concentration of 250 uM using pNPP as the substrate; format: cell membranes; conditions: Liver; how it was run: as §1
Mus musculus [5] = assay: Evaluated for their ability to decrease plasma insulin levels in mouse at a dose 100 mg/kg/day.; NS is non significant; format: functional, organism-based; how it was run: as §2
[6] = molecular target: T1, Tyrosine-protein phosphatase non-receptor type 1 (Rattus norvegicus); assay: Inhibition of PTPase activity using recombinant r-PTP1B as the enzyme and IR-triphosphopeptide as substrate at 50 uM
How it was run: (§3)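 Rat recombinant PTP1B in 33 mM TRIS-HCl, 2 mM EDTA, 50 mM β-mercaptoethanol, pH 7.4 (about 1000-2000 nmol/min/mg). Preincubated 10 min at 37 °C with or without compound in HEPES buffer pH 7.4. Released phosphate read by malachite green-ammonium molybdate at 650 nm against a phosphate standard. Quadruplicates. IC50 by four-parameter logistic fit.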

Mus musculus [7] = assay: Evaluated in vivo for their ability to decrease plasma glucose levels in diabetic C57BL/KsJ ob/ob mouse at a dose 100 mg/kg/day; NS is non significant; format: functional, organism-based; how it was run: as §2
[8] = molecular target: T2, Tyrosine-protein phosphatase non-receptor type 1 (Rattus norvegicus, UniProt P20417); assay: Inhibition of PTPase activity in rat hepatic membrane at a concentration of 50 uM using pNPP as the substrate; format: cell membranes, Liver; how it was run: as §1
T2 sequence (P20417 whole entry): T1 sequence (whole entry)

Mus musculus [9] = assay: Evaluated in vivo for their ability to decrease plasma glucose levels in diabetic C57BL/KsJ db/db mouse at a dose 100 mg/kg/day; NS is non significant; format: functional, organism-based; how it was run: as §2
[10] = molecular target: T3, Tyrosine-protein phosphatase non-receptor type 1 (Mus musculus) (UniProt P35821); assay: Ability to decrease plasma insulin levels in mouse at a dose 100 mg/kg/day; format: functional, organism-based; how it was run: as §2
T3 sequence (whole entry): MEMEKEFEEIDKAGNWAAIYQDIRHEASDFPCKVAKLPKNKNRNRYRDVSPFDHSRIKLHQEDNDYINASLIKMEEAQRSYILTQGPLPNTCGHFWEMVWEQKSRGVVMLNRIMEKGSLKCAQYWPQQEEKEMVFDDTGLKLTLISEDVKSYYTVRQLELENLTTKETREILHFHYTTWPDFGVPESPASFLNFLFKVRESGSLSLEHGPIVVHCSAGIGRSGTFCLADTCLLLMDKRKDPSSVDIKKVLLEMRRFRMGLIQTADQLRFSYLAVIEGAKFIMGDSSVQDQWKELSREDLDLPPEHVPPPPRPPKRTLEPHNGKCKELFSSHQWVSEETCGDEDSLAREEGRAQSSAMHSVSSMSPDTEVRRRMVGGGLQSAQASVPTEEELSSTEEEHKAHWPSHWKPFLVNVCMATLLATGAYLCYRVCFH

[11] = molecular target: T3, Tyrosine-protein phosphatase non-receptor type 1 (Mus musculus); assay: In vivo ability to decrease plasma glucose levels in diabetic C57BL/KsJ ob/ob mouse at a dose 100 mg/kg/day; format: functional, organism-based; how it was run: as §2
[12] = molecular target: T1, Tyrosine-protein phosphatase non-receptor type 1 (Rattus norvegicus); assay: Inhibition of Protein-tyrosine phosphatase 1B activity in rat hepatic membrane at a concentration of 50 uM using pNPP as the substrate; format: cell membranes; conditions: Liver; how it was run: as §1
[13] = molecular target: T2, Tyrosine-protein phosphatase non-receptor type 1; assay: Inhibition of PTPase activity using recombinant Protein-tyrosine phosphatase 1B and IR-triphosphopeptide as substrate; ND is no data.
Mus musculus [14] = assay: Evaluated in vivo for their ability to decrease plasma glucose levels in diabetic C57BL/KsJ ob/ob mouse at a dose 100 mg/kg/day, **p indicates <0.01; format: functional
How it was run: (§4)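 Mice dosed orally once daily for 4 days; plasma glucose and insulin measured and expressed as percent change versus a vehicle-treated group (mean ± SE, 4-6 mice/group). NS is generally less than -15% change. Significance is versus vehicle-treated mice.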

Mus musculus [15] = assay: Evaluated for their ability to decrease plasma insulin levels in mouse at a dose 100 mg/kg/day,**p indicates <0.01; format: functional; how it was run: as §4
[16] = molecular target: T1, Tyrosine-protein phosphatase non-receptor type 1 (Rattus norvegicus); assay: Inhibition of PTPase activity using recombinant r-PTP1B as the enzyme and IR-triphosphopeptide as substrate at 10 uM
How it was run: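 Recombinant rat PTP1B (human 321-aa form assayed the same way), activity about 1000-2000 nmol/min/mg, preincubated with compound for 10 min at 37 °C in HEPES pH 7.4. The reaction is started with 50 µM triphosphorylated insulin receptor 1142-1153 dodecapeptide and run 30 min at 37 °C. Released phosphate read by malachite green-molybdate at 650 nm, in quadruplicate. Result is percent inhibition versus control.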

Mus musculus [17] = assay: Evaluated in vivo for their ability to decrease plasma glucose levels in diabetic C57BL/KsJ db/db mouse at a dose 100 mg/kg/day. *p indicates <0.05; format: functional; how it was run: as §4
Mus musculus [18] = assay: Evaluated in vivo for their ability to decrease plasma glucose levels in diabetic C57BL/KsJ db/db mouse at a dose 100 mg/kg/day; NS is non significant, generally less than - 15% change; format: functional, organism-based; how it was run: as §2
[19] = molecular target: T2, Tyrosine-protein phosphatase non-receptor type 1; assay: Inhibition of PTPase activity using recombinant r-PTP1B and IR-triphosphopeptide as substrate; ND is no data.; how it was run: as §3
Mus musculus [20] = assay: Evaluated in vivo for their ability to decrease plasma glucose levels in diabetic C57BL/KsJ db/db mouse at a dose 100 mg/kg/day, *p indicates <0.05; format: functional; how it was run: as §4
Mus musculus [21] = assay: Evaluated for their ability to decrease plasma insulin levels in mouse at a dose 100 mg/kg/day, **p indicates <0.01; format: functional; how it was run: as §2
Mus musculus [22] = assay: Evaluated in vivo for their ability to decrease plasma glucose levels in diabetic C57BL/KsJ ob/ob mouse at a dose 50 mg/kg/day.; format: functional, organism-based; how it was run: as §2
Mus musculus [23] = assay: Evaluated for their ability to decrease plasma insulin levels in mouse at a dose 50 mg/kg/day. **p indicates <0.01; format: functional; how it was run: as §2

inhibition [1]: 5%
Compound: C/C(=C\CC1SC(=O)NC1=O)c1cccc(OCc2nc(-c3ccccc3)oc2C)c1 (stereo unspecified)
Decrease (Mus musculus [2]): inactive

inhibition [4]: 29%
Compound: Cc1c(C)c2c(c(C)c1O)CCC(C)(COc1ccc(CC3SC(=O)NC3=O)cc1)O2 (stereo unspecified) [TROGLITAZONE]
Decrease (Mus musculus [3]): 34%

inhibition [6]: 0.6%
Inhibition % [8]: 24%
Compound: Cc1oc(-c2ccc(C(F)(F)F)cc2)nc1COc1cccc(/C(=C/Cn2oc(=O)[nH]c2=O)C(C)(C)C)c1
Decrease (Mus musculus [5]): inactive
Decrease (Mus musculus [7]): inactive

Decrease [10]: Not significant
Decrease [11]: Not significant
inhibition [12]: 54%
IC50 [13]: Not significant
Compound: C/C(Cn1oc(=O)[nH]c1=O)=C(\C)c1cccc(OCc2nc(-c3ccc(C(F)(F)F)cc3)oc2C)c1
Decrease (Mus musculus [9]): inactive

Compound: Cc1oc(-c2ccc(C(F)(F)F)cc2)nc1COc1cccc(C#CC(C)n2oc(=O)[nH]c2=O)c1 (stereo unspecified)
Decrease (Mus musculus [14]): 32%
inhibition [1]: 56%
Decrease (Mus musculus [15]): 91%
inhibition [16]: 47%
Decrease (Mus musculus [17]): 30%

inhibition [1]: 36%
Decrease [10]: Not significant
Decrease [11]: Not significant
IC50 [19]: Not significant
Compound: C/C(=C\CC1OC(=O)NC1=O)c1cccc(OCCc2nc(-c3ccccc3)oc2C)c1 (stereo unspecified)
Decrease (Mus musculus [18]): inactive

IC50 [13]: Not significant
Compound: C/C(=C\Cn1oc(=O)[nH]c1=O)c1cccc(OCc2nc(-c3ccccc3)oc2C)c1 (stereo in doubt; 67)
Decrease (Mus musculus [20]): 28%
Decrease (Mus musculus [14]): 30%
Decrease (Mus musculus [21]): 75%

inhibition [1]: 49%
Compound: Cc1oc(-c2ccc(C(F)(F)F)cc2)nc1COc1cccc(/C=C/C(C)n2oc(=O)[nH]c2=O)c1 (stereo unspecified)
Decrease (Mus musculus [22]): inactive
Decrease (Mus musculus [23]): 83%
Decrease (Mus musculus [17]): 41%
